Compound activity as filed in PubChem BioAssay.
Shown are actives, neighbours in structure and some others; about 2.8% of the full set was active somewhere.
T cruzi inh = blocks replication of Trypanosoma cruzi; actives 1.4% (n = 300,000); inhibition, % (test concentration not listed); AID 1885; T. cruzi beta-gal in NIH3T3, luminescence, 90 h;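 active means mean inhibition across valid replicates above about 55%, limit read from the data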;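 further: signal also drops with host cell toxicity which is not excluded here; higher percent means less beta-gal luminescence so fewer parasites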
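System: mouse NIH/3T3 fibroblasts infected with β-gal-expressing T. cruzi Tulahuen C4 / Input: NIH/3T3 cells, 5,000 per well / Buffer or medium: Low-serum DMEM with 2% FBS / Probe or stimulus: 5000 reporter trypomastigotes per well / Schedule: ≥90 h infection period, 3 h prior cell attachment / Measured by: GalScreen luminescence, 60 min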
PP1 counter = blocks human PP1-alpha phosphatase, a PP5 counter-screen | P62136 | purified PP1alpha, OMFP fluorescence | inhibition, % at 6.7 µM | actives 0.9% (n = 320,000) | AID 2235;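 active means inhibition above the mean inhibition of all tested compounds plus 3 SD, computed separately for each screening campaign, cut at about 15% in these data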
Target sequence (P62136 whole entry, looked up): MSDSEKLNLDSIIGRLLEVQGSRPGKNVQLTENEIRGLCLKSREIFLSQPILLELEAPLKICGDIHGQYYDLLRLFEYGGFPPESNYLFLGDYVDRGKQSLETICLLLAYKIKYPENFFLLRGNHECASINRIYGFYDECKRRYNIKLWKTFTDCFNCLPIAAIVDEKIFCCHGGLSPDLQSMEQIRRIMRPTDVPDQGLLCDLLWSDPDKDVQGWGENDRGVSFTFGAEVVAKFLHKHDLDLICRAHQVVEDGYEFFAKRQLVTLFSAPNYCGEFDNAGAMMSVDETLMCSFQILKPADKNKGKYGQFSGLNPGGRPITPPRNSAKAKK
AI-2 QS modul = modulators of Vibrio harveyi AI-2 quorum sensing system; Vibrio harveyi JMH597 AI-2 luminescence/OD600 ratio, 9 h; hits give low values; strain lacks LuxN and CqsS sensors; 0 = neutral-control median; activity change, % at 7.5 µM; actives 0.4% (n = 300,000); in the data active means activity change below about -75%, passing the limit was not always enough;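 further: luminescence divided by OD600 gain over 9 h not by final OD600 alone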
p-CIP stab down = compounds decreasing mouse p/CIP protein stability. Q05BA5. F442A p/CIP-EGFP cells, EGFP fluorescence, 16 h. decrease of EGFP signal, % at 10 µM. actives 0.01% (n = 290,000);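 active means EGFP signal decrease of at least 30% at 10 µM or well 3 SD below plate mean, unless failing retest; inactive means the rest, including hits failing retest or dose response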
UBC13 polyUb = inhibitors of human UBC13 polyubiquitin chain formation; P61088; TR-FRET; inhibition, % at 20 µM; actives 0.47% (n = 330,000); AID 485273; in the data active means inhibition above about 45%, passing the limit was not always enough
Target sequence (P61088 whole entry, looked up): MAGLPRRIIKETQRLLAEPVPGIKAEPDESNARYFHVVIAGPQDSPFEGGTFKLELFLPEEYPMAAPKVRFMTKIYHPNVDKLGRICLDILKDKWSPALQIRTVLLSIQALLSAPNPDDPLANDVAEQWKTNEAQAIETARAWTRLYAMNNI
Large screens that a line does not name were inactive.

Cc1ccc(S(=O)(=O)N2CCN(Cc3nc4sc5c(c4c(=O)[nH]3)CCCC5)CC2)cc1	none
Cc1cc(N/N=C/c2ccccc2O)nc(-c2ccccc2O)n1	none
CC(C)c1ccc(NC(=O)c2ccc(Br)o2)cc1	none
COc1ccc(C2=NN(C(=O)COC(=O)c3ccc(NC(=O)CC#N)cc3)C(c3ccco3)C2)cc1 (stereo unspecified)	PP1 counter 16 (no result: T cruzi inh, AI-2 QS modul, p-CIP stab down)
NS(=O)(=O)c1cccc(NC(=O)COC(=O)C2CCCCC2)c1	none
Cc1nnc2n1N=C(c1ccc(F)cc1F)CS2	none (no result: T cruzi inh, AI-2 QS modul, p-CIP stab down)
CCN(CC)C(=O)CSc1nnc2nnc3cc(Cl)ccc3n12	T cruzi inh 58.9
O=C(OCC(=O)N1CCN(c2ccccc2)CC1)c1cc(Cl)ccc1[N+](=O)[O-]	none
C/C(O)=c1/c(=O)nc2cccc3c2=c1c1ccccc1c3=O	none (no result: PP1 counter)
O=C(Nn1c(C2CCCCC2)nc2ccccc2c1=O)c1ccc([N+](=O)[O-])cc1Cl	PP1 counter 17
CN1CCN(CC(O)COC(c2ccccc2)c2ccccc2)CC1 (stereo unspecified)	T cruzi inh 61
OC(CN1CCN(c2ccccn2)CC1)Cn1c2ccc(Cl)cc2c2cc(Cl)ccc21 (stereo unspecified)	none
Nc1nonc1-n1nnc(C(=O)N/N=C/c2cccc(Cl)c2Cl)c1CN1CCCC1	none (no result: AI-2 QS modul)
COc1ccc(NC(=O)C2CCCCN2N)cc1OCC(C)C (stereo unspecified)	none
CC(c1ccccc1)N1C(=O)/C(=C/c2ccncc2)SC1=S (stereo unspecified)	PP1 counter 17
CCOc1cc(CNCCc2ccc(S(N)(=O)=O)cc2)cc(Cl)c1OCc1ccccc1	T cruzi inh 58
O=C(NC(=S)N1CCN(c2ccccc2)CC1)c1c(F)cccc1F	none
Cc1ccc2nc(-c3ccccn3)c(NC3CCCC3)n2c1	T cruzi inh 68
Cc1c(C(=O)NCc2ccc3c(c2)OCO3)oc2ccc(S(=O)(=O)N3CCCCCC3)cc12	T cruzi inh 55.4
CC(C)(C)NCC1(CO)SC(N)=NC1=O (stereo unspecified)	T cruzi inh 56.7
COCCC(=O)N1CCC(Oc2ccc(C(=O)NCc3ncc(C)[nH]3)cc2)CC1	none
CN(Cc1nc(-c2cnccn2)no1)CC1CCN(Cc2ccccc2)CC1	none
NS(=O)(=O)c1ccc(Nc2nc(-c3ccc4ccccc4c3)cs2)cc1	none
CCc1nnc(NC(=S)Nc2ccccc2)s1	none
Cc1ccc(N(CCC#N)C(=O)CCl)cc1C	T cruzi inh 58.9
O=C(O)CCCCCCCCc1cn(Cc2ccc(C(=O)c3ccccc3)cc2)nn1	T cruzi inh 56
CC(C)CCNC(=O)CN(Cc1ccco1)C(=O)CCC(=O)Nc1nccs1	none (no result: AI-2 QS modul)
COc1ccc(/C=C/C(=O)OCCCN(C)C)cc1	T cruzi inh 57
CN1CCC(N(C)S(=O)(=O)c2ccc(NC(=O)COc3ccc(Br)cc3Cl)cc2)CC1	T cruzi inh inconclusive (no result: p-CIP stab down)
CCOC(=O)C1=C(CSc2nc(-c3ccccc3)ccc2C#N)OC(N)=C(C#N)C1c1ccccc1 (stereo unspecified)	none
CCn1nnc2cc(C(=O)OCC(=O)N(C)Cc3cccc(F)c3)ccc21	none (no result: T cruzi inh, PP1 counter, AI-2 QS modul, p-CIP stab down)
CCCCCCOC(=O)C(C#N)c1nc2ccccc2nc1N1CCN(C)CC1 (stereo unspecified)	T cruzi inh 68
CCC(C)C(=O)Nc1nnc(SCC(=O)N2C(C)CCCC2C)s1 (stereo unspecified)	none
COc1ccc(NC(=O)CNCc2ccc(Cl)cc2)cc1S(=O)(=O)N1CCOCC1	none (no result: T cruzi inh, PP1 counter, AI-2 QS modul, p-CIP stab down)
O=C(N=Nc1c(O)[nH]c2ccccc12)c1cc(NS(=O)(=O)c2cccs2)cc(NS(=O)(=O)c2cccs2)c1	PP1 counter 16
COc1cccc(CC(=O)Nc2ccc(S(=O)(=O)Nc3nccs3)cc2)c1	none (no result: T cruzi inh, PP1 counter, AI-2 QS modul, p-CIP stab down)
O=C(Nc1nccs1)C1CC(=O)N(c2ccccc2)C1 (stereo unspecified)	none
Cc1ccc(NC(=O)CC(=O)c2ccc([N+](=O)[O-])cc2)cc1S(=O)(=O)Nc1cccc(Cl)c1	PP1 counter 17
Cc1cccc(CSc2nc(N)c(C#N)c(-c3cccs3)c2C#N)c1	T cruzi inh 68
CN(C)c1ccc(NC(=O)CSc2nnc(C3CCCCC3)n2N)cc1	none
O=C(Nc1ccccc1)C(Cl)C(=O)c1ccccc1 (stereo unspecified)	AI-2 QS modul -82
C#CCOCCOCCOCCNc1nc(N2CCN(C(=O)[C@H](CCC(=O)O)n3cc(CN)nn3)CC2)nc(N2CCN(C(=O)[C@H](CCCCN)n3cc([C@@H](N)CC(N)=O)nn3)CC2)n1	none (no result: T cruzi inh, PP1 counter, AI-2 QS modul, p-CIP stab down)
CC(C)=CCN1CCN(Cc2ccc(C#CC(C)(C)O)s2)CC1CCO (stereo unspecified)	none
C=CCOC(=O)C(C#N)c1nc2ccccc2nc1N1CCN(Cc2ccc3c(c2)OCO3)CC1 (stereo unspecified)	T cruzi inh 57
C[n+]1c2n(c3ccccc31)N=C(c1ccc(Cl)cc1)CS2	none
COc1ccc(C2=NN(C(=O)c3cccs3)C(c3ccccc3OC)C2)cc1OC (stereo unspecified)	none
N#CCC(=O)N/N=C\c1ccc(OC/C=C/c2ccccc2)cc1	PP1 counter 17.3
CCN(CC)S(=O)(=O)c1cccc(C(=O)N/N=C/c2ccc([N+](=O)[O-])o2)c1	T cruzi inh 56
Cc1ccc2nc(N(CCCN(C)C)C(=O)c3ccc(S(=O)(=O)N4CCCCCC4)cc3)sc2c1	T cruzi inh 60
CC1=NN(/C(=N\c2nnc(C)s2)Nc2ccc(C(C)(C)C)cc2)[C@H](c2ccc(C)cc2)S1	T cruzi inh 57
Oc1c(Br)cc(Br)cc1/C=N/NC(=S)N[C@H]1CC2C=CC1C2 (stereo partly specified)	PP1 counter 17
NC(=O)CC(NC(=O)c1ccccc1)c1ccc(N2CCC(Cc3ccccc3)CC2)c([N+](=O)[O-])c1 (stereo unspecified)	PP1 counter 17.0
O=C(Nn1c(-c2ccc(Br)cc2)nc2ccccc2c1=O)c1cccnc1	none
CCOc1ccc(NC(=O)CC2C(=O)N(c3cccc(OC)c3)C(=O)N2CCOC)cc1 (stereo unspecified)	none
O=C(N/N=C/c1ccc([N+](=O)[O-])s1)c1ccncc1	T cruzi inh 56, AI-2 QS modul -87
CCOc1ccc(-n2c(=O)c3sccc3n(CC(=O)NC3CCCCC3)c2=O)cc1	none (no result: AI-2 QS modul)
